Screening results from PubChem.
GSTO1 inh: inhibitors of recombinant GSTO1, primary screen, counter-screen for RBBP9 inhibitor project, biochemical, fluorescence polarization; Glutathione S-transferase omega-1 (Homo sapiens), P78417; activity-based probe fluorescence polarization; inhibition, % at 5.96 µM; hit rate 1.1% among 300,000;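 active means inhibition above the campaign mean inhibition plus 3 SD, cut at about 35% in these data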;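 further: 0% = GSTO1-1 with DMSO and 100% = wells lacking GSTO1-1 enzyme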
DTT redox prof: compounds producing H2O2 with reducing agent – biochemical, NIH compound library profiling, artefact control for MLSCN library redox annotation, primary screen; DTT-dependent redox cycling H2O2, phenol red/HRP absorbance; 100% = 100 µM peroxide control, 0% = buffer; activation, % at 10 µM; hit rate 0.03% among 200,000;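 active means activation of at least 50% relative to the plate's high and low controls in the primary single-dose screen; inactive means activation below 50%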;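 further: compound incubated with DTT at 0.8 mM final as the reducing agent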
HKDC1 inh: HKDC1 hexokinase inhibitors, primary screen, biochemical, fluorescence, uHTS. Q2TB90. recombinant HKDC1, G6PDH/diaphorase resazurin coupled fluorescence. inhibition, % at 20 µM. hit rate 0.16% among 340,000;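 active means inhibition above about 35% when tested at 20 µM, limit read from the data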;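 further: plate controls were DMSO wells with enzyme for no effect and DMSO wells lacking enzyme for full effect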
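Material: recombinant HKDC1 hexokinase; Amount: HKDC1 at 5 µg/mL; Medium: Tris pH 8.0 buffer with MgCl2, Tween-20, BSA, BME; Schedule: 90 min reaction incubation at room temperature, dark; Technique: coupled resazurin fluorescence, excitation 525 nm, emission 613 nm.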
Apaf-1 inh: inhibitors of human Apaf-1 apoptosome, primary screen, biochemical, DEVD-Rh110 fluorescence, uHTS; inhibition, % at 20 µM; hit rate 0.71% among 330,000; Apoptotic protease-activating factor 1 (Homo sapiens), O14727; reconstituted apoptosome caspase-3 activity; active means inhibition of at least 40% at 20 µM;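 further: plate controls were DMSO wells for no effect and DEVD-CHO caspase inhibitor wells for full effect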
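System – cell-free apoptosome with Apaf-1, procaspase-3 and caspase-9 · Buffer or medium – pH 7.5 Hepes buffer with CHAPS, BSA, DTT · Also added – cytochrome c with DEVD-Rh110 · Times – 30 min compound preincubation, 50 min activation, room temperature · Technique – Rh110 fluorescence intensity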
SUMO HTRF inh: inhibitors of in vitro SUMOylation cascade, primary screen, biochemical, HTRF, uHTS; inhibition, % at 35 µM; SUMO-conjugating enzyme UBC9 (Homo sapiens), P63279; hit rate 0.36% among 290,000; AID 2006, 2009; HTRF SUMOylation assay, SAE1/SAE2 + UBC9; in the data active means inhibition above about 50%, passing the limit was not always enough
Apaf-1 inh conf2: Apaf-1 inhibitors, single-dose retest, confirmation, biochemical, fluorescence, DEVD-Rh110, 20 µM. inhibition, % at 20 µM. shares compounds with Apaf-1 inh. reconstituted apoptosome, caspase-3 DEVD-Rh110 fluorescence. hit rate 25% among 1,800;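 active means mean inhibition of at least 40% at 20 µM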;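 further: plate controls were DMSO wells for no effect and DEVD-CHO caspase inhibitor control wells for full effect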
Rh110 interf inh: Rh110 fluorescence interference by putative Apaf-1 inhibitors, confirmation, artefact control for Apaf-1 inhibitor project, biochemical, 20 µM; quenched caspase reaction; 1,800 tested, under 10 active; shares compounds with Apaf-1 inh; activation (fluorescence interference), % at 20 µM; AID 504615, 2011;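 active means signal rise of 40% or more at 20 µM, treated as a fluorescence artifact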
Apaf1 inh interf: fluorescence interference of Apaf-1 inhibitor hits, dose response, artefact control for Apaf-1 inhibitor project | shares compounds with Apaf-1 inh | fluorescence interference counterscreen, Apaf-1 assay format | IC50, µM | 460 tested, under 10 active; call rule not given here
* hit, by the source's call; . = no result given. A selection: hits, their analogues and other compounds. The true share with any hit is near 1.4%.

SMILES | GSTO1 inh | DTT redox prof | HKDC1 inh | Apaf-1 inh | SUMO HTRF inh | Apaf-1 inh conf2 | Rh110 interf inh | others
FC(F)(F)C1=Nc2cccc3cccc(c23)N1 | . | . | 30 | 66* | . | 63* | 4 | Apaf1 inh interf=>100
Clc1ccc(-c2cn3nc4c(nc3n2)CCCC4)cc1 | 26 | 1 | 3 | 65* | 11 | 53* | 7 | Apaf1 inh interf=>100
O=C(NCCCN1CCOCC1)C(C(=O)NCCCN1CCOCC1)c1ncc(C(F)(F)F)cc1Cl | 7 | 0 | -5 | -3 | 14 | . | .
C=C(C)COc1ccc2c(C)c(CCC(=O)NC3CC3)c(=O)oc2c1 | -6 | . | -2 | -4 | 28 | . | .
CC(=O)Nc1ccc(NC(=O)CC(NC(=O)c2ccccc2)c2ccccc2)cc1 (configuration not stated) | -9 | . | -4 | 5 | 23 | . | .
COc1cc(C2c3c([nH]c(=O)[nH]c3=O)Nc3ccc4ccccc4c32)ccc1O (configuration not stated) | 18 | 0 | -1 | 25 | 10 | . | .
CC(C)=CCC/C(C)=C/CNC(=O)C[C@H]1C[C@H](C(=O)N2CCOCC2)[C@@]2(C)c3[nH]c4cc(-c5ccco5)ccc4c3CCN2C1=O | . | . | 1 | 44* | . | 17 | 3
CC(=O)c1ccc(N2CCN(S(=O)(=O)c3ccc4c5c3CC(=O)N5CC(C)S4)CC2)cc1 (configuration not stated) | 14 | . | 17 | 56* | 13 | 42* | 6 | Apaf1 inh interf=>100
Cc1ccc(C(=O)Nc2ccccn2)cc1S(=O)(=O)N1CCOCC1 | 3 | . | -6 | 43* | . | 33 | 3
COc1ccc(N(C(=O)c2cnccn2)C(C(=O)NC2CCCCC2)c2ccccc2)cc1 (configuration not stated) | -3 | . | 2 | 12 | -7 | . | .
Oc1ccc2ccccc2c1-c1sc(Nc2ccccc2)n[n+]1-c1ccc(F)cc1 | 0 | . | 11 | 28 | 10 | . | .
Cc1cc(Cl)ccc1NC(=S)NCC(O)c1ccccc1 (configuration not stated) | -4 | . | -6 | -3 | 10 | . | .
CC1CN(C(=O)c2ccc(CNS(=O)(=O)c3cccc(Cl)c3)cc2)CC(C)O1 (configuration not stated) | . | . | -7 | 7 | -2 | . | .
Cc1cccc(N(Cc2ccccc2)C(=O)C2CCN(C(=O)c3ccccc3C)CC2)c1 | . | . | -4 | 48* | . | 37 | 9
Cc1[nH]c2ccccc2c1CCO | 6 | 2 | 9 | -2 | -1 | . | .
Cc1cccc(N/N=C(\C#N)S(=O)(=O)C(C)(C)C)c1 | -10 | -1 | -5 | . | 8 | . | .
Cc1[nH]n(-c2ccccc2)c(=O)c1/C=N\NC(=O)C1COc2ccccc2O1 (configuration not stated) | 5 | 1 | -9 | 54* | -26 | 65* | -6 | Apaf1 inh interf=>100
Cc1cccc(-n2c(N)c(C(=O)NCCN3CCOCC3)c3nc4ccccc4nc32)c1 | 37* | -1 | 3 | 51* | 17 | 12 | 3
COc1cc(OC)c2c(-c3ccccc3)cc(=O)oc2c1C(CCN1CCOCC1)c1ccc2c(c1)OCO2 (configuration not stated) | . | . | 4 | 42* | . | 9 | -2
COc1cc2nc(Nc3ccc(C)c(Cl)c3)nc(N)c2cc1OC | -16 | . | 0 | 45* | -14 | 35 | 14
COc1ccc(NC(=O)N(C)C[C@H]2Oc3ccc(NS(=O)(=O)c4cccs4)cc3C(=O)N([C@@H](C)CO)C[C@@H]2C)cc1 | . | . | -8 | 13 | . | . | .
Cc1[nH]n(-c2ccccc2)c(=O)c1C(=O)c1ccccc1 | -6 | . | -6 | 61* | 4 | 18 | 10
O=C1NC2=C(CCc3ccccc32)C(c2ccccc2)N1 (configuration not stated) | 32 | -1 | 17 | 91* | 18 | 13 | 0
Oc1cccc2c(NC(=S)Nc3ccc(SC(F)F)cc3)cccc12 | 3 | 0 | 6 | 53* | 89 | 12 | 0
Cn1c(SCc2ccc(F)cc2Cl)nc2ccccc2c1=O | . | . | -3 | 24 | . | . | .
SMILES | GSTO1 inh | DTT redox prof | HKDC1 inh | Apaf-1 inh | SUMO HTRF inh | Apaf-1 inh conf2 | Rh110 interf inh | others
CCN(CC(=O)Nc1ccccc1OC)C(=O)c1ccc(N(C)S(=O)(=O)c2ccc(C)cc2)cc1 | 5 | . | 1 | 32 | . | . | .
CC1=C/C(=C\c2ccc(Br)o2)C(=O)O1 | 3 | 0 | 3 | -11 | 3 | . | .
CCCCc1c(C)nn(-c2nnc3c4ccccc4n(CC)c3n2)c1C | -4 | 1 | 1 | 47* | 5 | 23 | 10
O=[N+]([O-])c1ccc(Cl)cc1Sc1nc2ccccc2o1 | 5 | 0 | -10 | 7 | -14 | . | .
O=c1[nH]c(/C=C/c2ccccc2Cl)c([N+](=O)[O-])c(=O)[nH]1 | . | . | 14 | 1 | 13 | . | .
CC(C)(C)c1ccc(CSc2ccc(S(=O)(=O)N3CCOCC3)cn2)cc1 | . | . | 6 | -1 | . | . | .
COc1ccccc1NC(=O)CSc1ccc(-c2ccco2)nn1 | 1 | . | 22 | 2 | 15 | . | .
Nc1ccc2nc(-c3cccc(-c4nc5ccc(N)cc5[nH]4)n3)[nH]c2c1 | -2 | . | -11 | 40* | -5 | 16 | 21
CCN1CCN(Cc2ccc(NC(=O)c3cc(NC(=O)c4cncc(-c5cccs5)c4)cc(OC)c3)cc2C(F)(F)F)CC1 | -62 | . | 8 | 68* | -12 | 34 | -2
CSc1nncc(/C(C)=N\Nc2cccc(C)c2)n1 | 23 | -7 | -2 | 61* | 13 | 10 | -5
Cc1ccc(NC2=C(NCCO)C(=O)c3ccccc3C2=O)cc1 | 49* | -1 | 9 | 78* | 38 | 61* | 0 | Apaf1 inh interf=>100
COc1ccc(C(CCN2CCOCC2)c2c(OC)cc(OC)c3c(-c4ccccc4)cc(=O)oc23)cc1 (configuration not stated) | . | . | 2 | 53* | . | 2 | 7
